From ChEMBL document CHEMBL4196173, “Stabilized β-Hairpin Peptide Inhibits Insulin Degrading Enzyme” (J Med Chem, 2018)
Calls of active or inactive are those of the source. The rule behind the calls is not given here.

Legend:
[1] = Absolute bioavailability in lean C57BL/6J mouse at 100 mg/kg, ip by LC-MS analysis; type: ADME, organism-based; details: in vivo
How it was run: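 Mice received the peptide by orbital i.v. injection (taken as 100%) or by i.p. injection. Plasma was sampled from 20 min to 43 h, TCA-precipitated and analysed by LC–MS. Fabc% = (AUCip × Div)/(AUCiv × Dip) × 100%. Two independent experiments.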

[2] = biological target: Insulin-degrading enzyme (Homo sapiens) (UniProt P14735); assay: Inhibition of IDE (unknown origin) assessed as potentiation of insulin-induced AKT phosphorylation in rat skeletal muscle cells at 100 uM preincubated up to 12 hrs followed by insulin addition and measured after 10 mins by Western blot analysis; type: cell-based
Insulin-degrading enzyme (Homo sapiens), sequence (P14735 whole entry): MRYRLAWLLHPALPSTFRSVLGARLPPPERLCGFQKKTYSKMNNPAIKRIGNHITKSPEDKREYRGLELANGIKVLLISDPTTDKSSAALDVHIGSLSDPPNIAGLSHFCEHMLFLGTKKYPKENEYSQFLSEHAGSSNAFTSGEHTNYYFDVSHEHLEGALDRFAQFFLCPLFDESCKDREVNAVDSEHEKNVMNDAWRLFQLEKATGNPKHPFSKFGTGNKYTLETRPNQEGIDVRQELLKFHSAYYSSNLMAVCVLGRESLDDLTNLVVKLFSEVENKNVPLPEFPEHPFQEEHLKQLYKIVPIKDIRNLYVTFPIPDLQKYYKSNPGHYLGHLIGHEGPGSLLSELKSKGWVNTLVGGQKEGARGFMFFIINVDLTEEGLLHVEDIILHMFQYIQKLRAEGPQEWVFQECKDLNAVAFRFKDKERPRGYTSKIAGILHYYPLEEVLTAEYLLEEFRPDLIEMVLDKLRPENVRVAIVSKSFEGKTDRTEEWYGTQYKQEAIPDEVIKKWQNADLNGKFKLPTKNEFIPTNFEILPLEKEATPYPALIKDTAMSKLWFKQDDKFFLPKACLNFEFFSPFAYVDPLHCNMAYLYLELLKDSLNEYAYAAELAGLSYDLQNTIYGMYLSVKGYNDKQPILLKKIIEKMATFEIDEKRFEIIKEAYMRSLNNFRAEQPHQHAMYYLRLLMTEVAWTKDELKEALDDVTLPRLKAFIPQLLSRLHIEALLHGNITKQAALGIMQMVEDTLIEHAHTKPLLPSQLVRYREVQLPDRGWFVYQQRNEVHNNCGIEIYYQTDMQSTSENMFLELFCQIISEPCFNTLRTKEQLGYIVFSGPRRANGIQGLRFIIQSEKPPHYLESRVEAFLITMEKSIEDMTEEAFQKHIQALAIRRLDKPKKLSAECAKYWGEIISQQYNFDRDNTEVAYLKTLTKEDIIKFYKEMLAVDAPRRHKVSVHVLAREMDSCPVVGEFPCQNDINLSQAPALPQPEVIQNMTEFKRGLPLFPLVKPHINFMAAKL
How it was run: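 Rat skeletal muscle cells were treated with 100 nM IDE plus peptide, for 10 min or at time points up to 24 h with 100 μM. Insulin (10 nM) was then added for 10 min. RIPA lysates were run on 10% SDS-PAGE and blotted for pAKT and AKT with GAPDH as loading control. Densitometry on three regions, two-tailed t test.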

Mus musculus [3] = assay: Effect on amyloid beta (1-40) levels in lean C57BL/6J mouse brain at 80 mg/kg, ip administered per another day measured after 4 hrs to 11 days post injection by ELISA; type: ADME, organism-based; details: in vivo
How it was run: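 Male lean C57BL/6J mice received 80 mg kg−1 i.p. every other day (n = 5) or PBS vehicle. Brains (~350 mg) were Dounce-homogenized in PBS with 1 mM PMSF and spun at 13,000 rpm for 30 min at 277 K. Supernatant Aβ(1–40) was measured by ELISA at 4 h, 24 h, 7 days and 11 days. Mean ± SEM, two-tailed t test.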

Mus musculus [4] = assay: Induction of glucagon levels in lean C57BL/6J mouse at 80 mg/kg, ip after 30 to 120 mins post injection by ELISA; type: functional, organism-based
How it was run: (§1)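 Male lean C57BL/6J mice received 80 mg kg−1 i.p. (n = 5) or PBS. At 30 or 120 min, heparinized blood was taken from tail or eye socket and spun to plasma. Insulin (5 μL plasma), C-peptide, glucagon, beta-endorphin and TNF alpha (10 μL each) were measured by ultrasensitive ELISA. Mean ± SEM, two-tailed t test.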

[5] = Tmax in lean C57BL/6J mouse at 100 mg/kg, ip by LC-MS analysis; type: ADME, organism-based; details: in vivo
How it was run: (§2)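 Male lean C57BL/6J mice, 13–15 weeks old, given one i.p. dose of 100 mg kg−1 (n = 5). Tail or eye-socket blood was taken from 20 min to 43 h and spun to plasma. 30 μL plasma was mixed with 100 μL 10% TCA in H2O/CH3CN (1:1) and chilled at 277 K for 15 min. After centrifugation the peptide left in the supernatant was quantified by LC–MS. Two independent experiments.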

[6] = Drug uptake in human HeLa cells at 5 uM using FITC-labeled compound after 2 hrs at 310 K by trypan blue-fluorescence based FACS analysis; type: ADME, cell-based
How it was run: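 HeLa cells were grown overnight in DMEM with 10% FBS, then given 5 μM FITC-labelled peptide in FBS-free medium for 2 h at 310 K. Cells were washed with PBS and 0.4% trypan blue, trypsinized and washed. Mean fluorescence was measured by flow cytometry with gated cell counts. Three independent experiments.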

HeLa = assay: Cytotoxicity against human HeLa cells assessed as reduction in cell viability at <300 uM after 24 hrs at 310 K by MTT assay; type: cell-based
How it was run: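 HeLa cells were grown overnight in DMEM with 10% FBS, then exposed to serial dilutions starting at 300 μM in medium with 5% FBS for 24 h at 310 K under 5% CO2. MTT was added for a further 4 h and formazan absorbance read at 490 nm. Three independent experiments in duplicate.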

[7] = Drug uptake in human HeLa cells at 5 uM using FITC-labeled compound after 2 hrs at 310 K by LC-MS analysis; type: ADME, cell-based
How it was run: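 HeLa cells were exposed to FITC-labelled peptide for 2 h, washed with PBS and 0.4% trypan blue, then trypsinized, washed and lysed. The lysates were examined by LC–MS.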

Mus musculus [8] = assay: Effect on basal TNFalpha levels in lean C57BL/6J mouse at 80 mg/kg, ip after 30 to 120 mins post injection by ELISA; type: ADME, organism-based; details: in vivo; how it was run: as §1
Mus musculus [9] = assay: Induction of insulin levels in lean C57BL/6J mouse at 80 mg/kg, ip after 30 to 120 mins post injection by ELISA; type: functional, organism-based; how it was run: as §1
Mus musculus [10] = assay: Effect on basal c-peptide levels in lean C57BL/6J mouse at 80 mg/kg, ip after 30 to 120 mins post injection by ELISA; type: ADME, organism-based; details: in vivo; how it was run: as §1
[11] = Drug uptake in human HeLa cells at 5 uM using FITC-labeled compound after 2 hrs at 310 K by DAPI-staining based confocal microscopy; type: ADME, cell-based
Mus musculus [12] = assay: Anti-diabetic activity in DIO C57BL/6J mouse model assessed as reduction in glucose levels at 80 mg/kg, ip administered 30 min prior to glucose stimulation […] by GTT; type: functional, organism-based
[13] = biological target: Insulin-degrading enzyme (Homo sapiens) (UniProt P14735); assay: Inhibition of IDE (unknown origin)-mediated FITC-insulin degradation in rat skeletal muscle cells at 100 uM after 10 mins at 310 K by DAPI-staining based fluorescent inverted microscopic imaging analysis; type: cell-based
How it was run: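 Rat skeletal muscle cells on coverslips were given 100 nM wild-type IDE and 100 μM peptide for 10 min at 310 K, then FITC-insulin for a further 10 min. Cells were washed, fixed in 4% paraformaldehyde, stained with DAPI and imaged by fluorescent inverted microscopy. Repeated three times.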

[14] = Cmax in lean C57BL/6J mouse at 100 mg/kg, ip by LC-MS analysis; type: ADME, organism-based; parameters: dose 100 mg/kg, route intraperitoneal; details: in vivo; how it was run: as §2
Mus musculus [15] = assay: Effect on basal beta-endrophins levels in lean C57BL/6J mouse at 80 mg/kg, ip after 30 to 120 mins post injection by ELISA; type: ADME, organism-based; details: in vivo; how it was run: as §1
[16] = Drug uptake in brain parenchyma of lean C57BL/6J mouse at 80 mg/kg, iv using FITC-labeled compound by two-photon microscopic analysis; details: in vivo
[17] = Selectivity ratio of IC50 for ACE (unknown origin) to IC50 for mouse His-tagged IDE (42 to 1019 residues)

bioavailability [1]: 83.5%
inhibition [2]: Active
Tmax [5]: 1.4 h
Drug uptake [6]: Active
Drug uptake [7]: Active
Drug uptake [11]: Active
inhibition [13]: Active
Cmax [14]: 619 µg/mL
Drug uptake [16]: Not Active
Ratio IC50 [17]: > 1000
Structure (SMILES): CC(=O)N[C@@H](CCC(=O)O)C(=O)N[C@@H](Cc1c[nH]c2ccccc12)C(=O)N[C@@H](CCCNC(=N)N)C(=O)N[C@@H](Cc1ccccc1)C(=O)N[C@H]1CC(=O)NC[C@@H](C(=O)N[C@@H](CC(C)C)C(=O)N[C@@H](Cc2ccc(O)cc2)C(=O)N[C@@H](CC(C)C)C(=O)N[C@H](C(=O)N[C@@H](CS)C(=O)NCC(N)=O)C(C)C)NC(=O)[C@H](CCC(=O)O)NC(=O)[C@@H]2CCCN2C(=O)[C@H]2CCCN2C(=O)CNC1=O
Activity (Mus musculus [3]): Non-Toxic
Activity (Mus musculus [4]): Active
Activity (HeLa): Non-Toxic
Activity (Mus musculus [8]): Non-Toxic
Activity (Mus musculus [9]): Active
Activity (Mus musculus [10]): Non-Toxic
Activity (Mus musculus [12]): Active
Activity (Mus musculus [15]): Non-Toxic
